# Reference: ChEMBL document CHEMBL5108039, “Piperazine tethered bergenin heterocyclic hybrids: design, synthesis, anticancer activity, and molecular docking studies” (RSC Med Chem, 2022)
# Assays:
# [1] = system: HCT-15; experiment: Cytotoxicity against human HCT-15 cells assessed as cell growth inhibition; type: functional, cell-based
# In short: (§1)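 Compounds were dissolved in sterile DMSO as 10 mg ml−1 stocks and tested for in vitro growth inhibition of human cancer cell lines. Doxorubicin was the standard drug and DMSO (0.01%) the vehicle control. IC50 values are reported as means.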
# [2] = system: CAL-27; experiment: Cytotoxicity against human CAL-27 cells assessed as cell growth inhibition; type: functional, cell-based; in short: as §1
# [3] = system: SCC-9; experiment: Cytotoxicity against human SCC-9 cells assessed as cell growth inhibition; type: functional, cell-based; in short: as §1
# [4] = system: A549; experiment: Cytotoxicity against human A549 cells assessed as cell growth inhibition; type: functional, cell-based
# In short: (§2)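 Compounds were dissolved in sterile DMSO as 10 mg ml−1 stocks and tested in vitro for cytotoxicity in a cell-line panel, with DMSO (0.01%) as vehicle control and doxorubicin as standard. Mean IC50 values were reported, and the normal lung epithelial cells were tested up to 100 μM.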
# [5] = system: MCF7; experiment: Cytotoxicity against human MCF7 cells assessed as cell growth inhibition; type: functional, cell-based; in short: as §1
# [6] = Cytotoxicity against human BEAS-2B cells assessed as cell growth inhibition; type: toxicity, cell-based; in short: as §2
# [7] = system: CAL-27; experiment: Cell cycle arrest in human CAL-27 cells assessed as accumulation at G0/G1 phase at 10 uM incubated for 24 hrs by flow cytometry (reference value: 77.6 %); type: functional
# [8] = system: CAL-27; experiment: Cell cycle arrest in human CAL-27 cells assessed as accumulation at G0/G1 phase at 34 uM incubated for 24 hrs by flow cytometry (reference value: 77.6 %); type: functional
# [9] = system: CAL-27; experiment: Cell cycle arrest in human CAL-27 cells assessed as accumulation at S phase at 10 uM incubated for 24 hrs by flow cytometry (reference value: 3.6 %); type: functional
# [10] = system: CAL-27; experiment: Cell cycle arrest in human CAL-27 cells assessed as accumulation at S phase at 34 uM incubated for 24 hrs by flow cytometry (reference value: 3.6 %); type: functional
# [11] = system: CAL-27; experiment: Cell cycle arrest in human CAL-27 cells assessed as accumulation at G2/M phase at 10 uM incubated for 24 hrs by flow cytometry (reference value: 11.9 %); type: functional
# [12] = system: CAL-27; experiment: Cell cycle arrest in human CAL-27 cells assessed as accumulation at G2/M phase at 34 uM incubated for 24 hrs by flow cytometry (reference value: 11.9 %); type: functional
# [13] = system: SCC-9; experiment: Cell cycle arrest in human SCC-9 cells assessed as accumulation at G0/G1 phase at 17 uM incubated for 24 hrs by flow cytometry (reference value: 70.8 %); type: functional
# [14] = system: SCC-9; experiment: Cell cycle arrest in human SCC-9 cells assessed as accumulation at G0/G1 phase at 34 uM incubated for 24 hrs by flow cytometry (reference value: 70.8 %); type: functional
# [15] = system: SCC-9; experiment: Cell cycle arrest in human SCC-9 cells assessed as accumulation at S phase at 17 uM incubated for 24 hrs by flow cytometry (reference value: 14.4 %); type: functional
# [16] = system: SCC-9; experiment: Cell cycle arrest in human SCC-9 cells assessed as accumulation at S phase at 34 uM incubated for 24 hrs by flow cytometry (reference value: 14.4 %); type: functional
# [17] = system: SCC-9; experiment: Cell cycle arrest in human SCC-9 cells assessed as accumulation at G2/M phase at 17 uM incubated for 24 hrs by flow cytometry (reference value: 14.2 %); type: functional
# [18] = system: SCC-9; experiment: Cell cycle arrest in human SCC-9 cells assessed as accumulation at G2/M phase at 34 uM incubated for 24 hrs by flow cytometry (reference value: 14.2 %); type: functional
# [19] = system: CAL-27; experiment: Induction of apoptosis in human CAL-27 cells assessed as live cells at 10 uM incubated for 24 hrs by Annexin V-FITC/PI staining based flow cytometric analysis (reference value: 99.8 %); type: functional
# In short: (§3)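 CAL27 cells were treated with vehicle, doxorubicin or test compounds at 10–63 μM, and apoptosis was assessed by annexin V–FITC/PI staining with flow cytometry. Cells were scored as live, early apoptotic, late apoptotic or necrotic. The vehicle was DMSO (0.01%).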
# [20] = system: CAL-27; experiment: Induction of apoptosis in human CAL-27 cells assessed as early apoptotic cells at 10 uM incubated for 24 hrs by Annexin V-FITC/PI staining based flow cytometric analysis (reference value: 0.1 %); type: functional; in short: as §3
# [21] = system: CAL-27; experiment: Induction of apoptosis in human CAL-27 cells assessed as late apoptotic cells at 10 uM incubated for 24 hrs by Annexin V-FITC/PI staining based flow cytometric analysis (reference value: 0.1 %); type: functional; in short: as §3
# [22] = system: CAL-27; experiment: Induction of apoptosis in human CAL-27 cells assessed as necrotic cells at 10 uM incubated for 24 hrs by Annexin V-FITC/PI staining based flow cytometric analysis (reference value: 0.0 %); type: functional; in short: as §3
# [23] = system: CAL-27; experiment: Induction of apoptosis in human CAL-27 cells assessed as live cells at 34 uM incubated for 24 hrs by Annexin V-FITC/PI staining based flow cytometric analysis (reference value: 99.8 %); type: functional; in short: as §3
# [24] = system: CAL-27; experiment: Induction of apoptosis in human CAL-27 cells assessed as early apoptotic cells at 34 uM incubated for 24 hrs by Annexin V-FITC/PI staining based flow cytometric analysis (reference value: 0.1 %); type: functional; in short: as §3
# [25] = system: CAL-27; experiment: Induction of apoptosis in human CAL-27 cells assessed as late apoptotic cells at 34 uM incubated for 24 hrs by Annexin V-FITC/PI staining based flow cytometric analysis (reference value: 0.1 %); type: functional; in short: as §3
# [26] = system: CAL-27; experiment: Induction of apoptosis in human CAL-27 cells assessed as necrotic cells at 34 uM incubated for 24 hrs by Annexin V-FITC/PI staining based flow cytometric analysis (reference value: 0.0 %); type: functional
# [27] = system: SCC-9; experiment: Induction of apoptosis in human SCC-9 cells assessed as live cells at 17 uM incubated for 24 hrs by Annexin V-FITC/PI staining based flow cytometric analysis (reference value: 95.7 %); type: functional
# [28] = system: SCC-9; experiment: Induction of apoptosis in human SCC-9 cells assessed as early apoptotic cells at 17 uM incubated for 24 hrs by Annexin V-FITC/PI staining based flow cytometric analysis (reference value: 2.8 %); type: functional
# [29] = system: SCC-9; experiment: Induction of apoptosis in human SCC-9 cells assessed as late apoptotic cells at 17 uM incubated for 24 hrs by Annexin V-FITC/PI staining based flow cytometric analysis (reference value: 1.4 %); type: functional
# [30] = system: SCC-9; experiment: Induction of apoptosis in human SCC-9 cells assessed as necrotic cells at 17 uM incubated for 24 hrs by Annexin V-FITC/PI staining based flow cytometric analysis (reference value: 0.1 %); type: functional
# [31] = system: SCC-9; experiment: Induction of apoptosis in human SCC-9 cells assessed as live cells at 34 uM incubated for 24 hrs by Annexin V-FITC/PI staining based flow cytometric analysis (reference value: 95.7 %); type: functional
# [32] = system: SCC-9; experiment: Induction of apoptosis in human SCC-9 cells assessed as early apoptotic cells at 34 uM incubated for 24 hrs by Annexin V-FITC/PI staining based flow cytometric analysis (reference value: 2.8 %); type: functional
# [33] = system: SCC-9; experiment: Induction of apoptosis in human SCC-9 cells assessed as late apoptotic cells at 34 uM incubated for 24 hrs by Annexin V-FITC/PI staining based flow cytometric analysis (reference value: 1.4 %); type: functional
# [34] = system: SCC-9; experiment: Induction of apoptosis in human SCC-9 cells assessed as necrotic cells at 34 uM incubated for 24 hrs by Annexin V-FITC/PI staining based flow cytometric analysis (reference value: 0.1 %); type: functional
smiles,measurement,setting,value
COc1c(O)c(CN2CCN(CC(=O)Nc3nc(-c4ccccc4)cs3)CC2)c2c(c1O)C1O[C@H](CO)[C@@H](O)[C@H](O)C1OC2=O (some centres undefined),IC50,[1],69.7 µM
same,IC50,[2],20.7 µM
same,IC50,[3],34.4 µM
same,IC50,[4],> 100 µM
same,IC50,[5],> 100 µM
same,IC50,[6],> 100 µM
same,Activity,[7],87.4%
same,Activity,[8],85.6%
same,Activity,[9],2.9%
same,Activity,[10],4.1%
same,Activity,[11],10.6%
same,Activity,[12],10.8%
same,Activity,[13],71%
same,Activity,[14],73.6%
same,Activity,[15],16.5%
same,Activity,[16],12.6%
same,Activity,[17],11.8%
same,Activity,[18],10.3%
same,Activity,[19],94.5%
same,Activity,[20],1.2%
same,Activity,[21],2.2%
same,Activity,[22],2%
same,Activity,[23],88.7%
same,Activity,[24],2.2%
same,Activity,[25],4.8%
same,Activity,[26],4.3%
same,Activity,[27],28%
same,Activity,[28],28.8%
same,Activity,[29],42%
same,Activity,[30],1.3%
same,Activity,[31],20.2%
same,Activity,[32],32.4%
same,Activity,[33],45.6%
same,Activity,[34],1.8%
